In ChEMBL document CHEMBL1126750, “Nonpeptide angiotensin II receptor antagonists. Synthesis and biological activity of benzimidazolecarboxylic acids” (J Med Chem, 1993) one finds Inhibition, IC50 and inhibition data, which are given here for twelve molecules.

Test [1] deals with Rattus norvegicus. The experiment in a line: Percent inhibition of the Angiotensin-II (0.1micro g/kg, iv) induced pressor response after 7 hours of administration (10 mg/kg po) in rats. The class given is functional. In outline:
(§1)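 Conscious male Sprague-Dawley rats dosed orally with test compound; pressor response to AII challenge (0.1 µg/kg iv) measured at 3 and 7 h after dosing and expressed as percent inhibition. Duplicate experiments, with n = 3 for some compounds; variation in % inhibition under 30%.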

Test [2] concerns Rattus norvegicus. Kind of test: Percent inhibition of the Angiotensin-II (0.1ug/kg, iv) induced pressor response after 3 hours of administration (10 mg/kg po) in rats. Type of test: functional. In outline: as §1
For another test, the species on record is Oryctolagus cuniculus. Kind of test: Concentration required for inhibition of Angiotensin-II induced rabbit aorta strips contraction. Type of test: functional. The procedure, abridged:
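Isolated rabbit aortic strips contracted with AII (10 nM); test compound inhibition measured from concentration-inhibition curves, n = 6-8; IC50 is the concentration halving the AII-induced contraction.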

Test [3] has as its system Rattus norvegicus. The experiment in a line: Percent inhibition of the Angiotensin-II (0.1micro g/kg, iv) induced pressor response after 7 hours of administration (1 mg/kg po) in rats. Type of test: functional. In outline: as §1
Test [4] addresses T1, Angiotensin II receptor (Rattus norvegicus) (UniProt P29089+P25095+P35351). The experiment in a line: Percent inhibition of the Angiotensin-II (0.1ug/kg, iv) induced pressor response after 3 hours of administration (1 mg/kg po) in rats. The class given is functional, organism-based. In outline: as §1
Test [5] concerns the target T1, Angiotensin II receptor (Rattus norvegicus). Kind of test: (§2) Percent inhibition of the Angiotensin-II (0.1micro g/kg, iv) induced pressor response after 7 hours of administration (3 mg/kg po) in rats. The class given is functional, organism-based. In outline: as §1
Test [6] has as its system Rattus norvegicus. Kind of test: Percent inhibition of the Angiotensin-II (0.1micro g/kg, iv) induced pressor response after 7 hours of administration (1 mg/kg po) in rats. Type of test: functional. In outline: as §1
The target in test [7] is T1, Angiotensin II receptor (Rattus norvegicus). The experiment in a line: Percent inhibition of the Angiotensin-II (0.1ug/kg, iv) induced pressor response after 3 hours of administration (3 mg/kg po) in rats. Type of test: functional, organism-based. The procedure, abridged: as §1
Test [8] deals with Rattus norvegicus. Kind of test: Percent inhibition of the Angiotensin-II (0.1ug/kg, iv) induced pressor response after 7 hours of administration (3 mg/kg po) in rats. The class given is functional. The procedure, abridged:
as §1

For test [9], the system named is Rattus norvegicus. The experiment in a line: Percent inhibition of the Angiotensin-II (0.1 micro g/kg, iv) induced pressor response after 7 hours of administration (1 mg/kg po) in rats. The class given is functional. The procedure, abridged:
as §1

Test [10] deals with Rattus norvegicus. The test is described as §2. The class given is functional. The procedure, abridged:
as §1

Test [11] addresses T1, Angiotensin II receptor (Rattus norvegicus). The experiment in a line: Percent inhibition of the Angiotensin-II (0.1ug/kg, iv) induced pressor response after 7 hours of administration (1 mg/kg po) in rats. Type of test: functional, organism-based. In outline:
as §1

The test system of test [12] is Rattus norvegicus. The experiment in a line: Percent inhibition of the Angiotensin-II (0.1micro g/kg, iv) induced pressor response after 7 hours of administration (1 mg/kg po) in rat. The class given is functional. In outline: as §1
For test [13], the target named is T2, Type-1 angiotensin II receptor (Bos taurus, UniProt P25104).
T2 sequence (P25104 whole entry): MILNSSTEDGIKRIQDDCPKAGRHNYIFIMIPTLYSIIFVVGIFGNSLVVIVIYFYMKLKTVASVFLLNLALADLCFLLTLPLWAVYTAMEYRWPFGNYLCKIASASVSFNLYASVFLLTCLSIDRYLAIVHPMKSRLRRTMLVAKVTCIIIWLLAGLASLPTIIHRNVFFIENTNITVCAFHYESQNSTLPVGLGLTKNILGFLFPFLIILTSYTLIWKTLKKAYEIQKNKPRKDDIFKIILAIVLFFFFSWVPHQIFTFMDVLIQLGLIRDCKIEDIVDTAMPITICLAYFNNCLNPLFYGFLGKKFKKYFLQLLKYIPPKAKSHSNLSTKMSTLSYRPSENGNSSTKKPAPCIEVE
The experiment in a line: Inhibition of specific binding of [125 I ] Angiotensin-II (0.2 nM) to bovine adrenal cortex. The class given is tissue-based.

For test [14], the system named is Rattus norvegicus. Kind of test: Percent inhibition of the Angiotensin-II (0.1micro g/kg, iv) induced pressor response after 3 hours of administration (10 mg/kg po) in rats. The class given is functional. The procedure, abridged:
as §1

The test system of test [15] is Rattus norvegicus. The experiment in a line: Percent inhibition of the Angiotensin-II (0.1 micro g/kg, iv) induced pressor response after 3 hours of administration (3 mg/kg po) in rats. The class given is functional. In outline:
as §1

For orientation: Inhibition means how much of the control response was suppressed. The IC50 is the concentration that gives 50% inhibition. Lower therefore signals greater potency in that assay. `CCOc1nc2c(C(=O)O)cccc2n1Cc1ccc(-c2ccccc2-c2nn[nH]n2)cc1`: the Inhibition stood at 5% in the test with Rattus norvegicus [1] and 22% in the test on Rattus norvegicus [2]. The midpoint of inhibition in the test filed under Oryctolagus cuniculus, the IC50, lay at 131 nM.
A word on the inhibition: it is the share of the control response that was lost under treatment. High values mean a strong effect, low ones a weak effect. Regarding `CNc1nc2cccc(C(=O)O)c2n1Cc1ccc(-c2ccccc2-c2nn[nH]n2)cc1`, the Inhibition in the test with Rattus norvegicus [3] came to 49%. This molecule showed an inhibition in test [4] of 28%.
For the molecule `CCNc1nc2cccc(C(=O)O)c2n1Cc1ccc(-c2ccccc2-c2nn[nH]n2)cc1`, the inhibition in test [5] amounted to 100%; in [7], 100%; in [4] it was 81%. Moreover, in the test with Rattus norvegicus [6], the Inhibition was 85%.
In the test on Rattus norvegicus [8], `CCCOc1nc2cccc(C(=O)OCC)c2n1Cc1ccc(-c2ccccc2-c2nn[nH]n2)cc1` yielded an Inhibition of 93%. In addition, the inhibition in test [7] was 66%.
For the molecule `CCCCNc1nc2cccc(C(=O)O)c2n1Cc1ccc(-c2ccccc2-c2nn[nH]n2)cc1`, the inhibition in test [5] stood at 61%; in test [7], 52%; in [4], 38%. The molecule also came in with an Inhibition in the test with Rattus norvegicus [9] of 19%.
On to `CCCCc1nc2cccc(C(=O)O)c2n1Cc1ccc(-c2ccccc2-c2nn[nH]n2)cc1`, for which the Inhibition in the test on Rattus norvegicus [10] came out at 76%. Besides, the inhibition in [11] was 53%; in test [7] it was 80%; in test [4], 49%.
Consider `CNCc1nc2cccc(C(=O)O)c2n1Cc1ccc(-c2ccccc2-c2nn[nH]n2)cc1`, for which the Inhibition with Rattus norvegicus [12] was found to be 50%. This molecule also yielded an IC50 in test [13] of 800 nM. The molecule also displayed an inhibition in test [4] of 42%.
For `CCOc1nc2ccc(C(=O)O)cc2n1Cc1ccc(-c2ccccc2-c2nn[nH]n2)cc1`, the Inhibition in the test with Rattus norvegicus [1] came out at 34%; in the test with Rattus norvegicus [2] it was 50%. For the same molecule, the results for the 50% inhibitory concentration (IC50) (in the test filed under Oryctolagus cuniculus; in test [13]) were 1.9 nM and 930 nM, respectively.
Molecule `Cc1nc2cccc(C(=O)O)c2n1Cc1ccc(-c2ccccc2-c2nn[nH]n2)cc1` yielded an Inhibition in the test on Rattus norvegicus [10] of 51%. The inhibition in [7] is 50%.
In the case of `CCOc1nc2cccc(C(=O)O)c2n1Cc1ccc(-c2ccccc2-c2nnn[nH]2)cc1`, the inhibition in [11] is 92%; in test [5] it was 100%; in test [7], 100%; in test [4], 100%. For the same molecule, the Inhibition in the test with Rattus norvegicus [1] and in the test with Rattus norvegicus [14] was 100% throughout. In addition, the concentration for half-maximal inhibition (IC50) is 0.2 nM in the test listed under Oryctolagus cuniculus and 110 nM in test [13].
In the case of `CCOc1nc2cc(C(=O)O)ccc2n1Cc1ccc(-c2ccccc2-c2nn[nH]n2)cc1`, the Inhibition with Rattus norvegicus [1] and in the test on Rattus norvegicus [2] was 4% in each case. Moreover, the IC50 in the test listed under Oryctolagus cuniculus was found to be 191 nM; in [13], 13000 nM.
For `CCc1nc2cccc(C(=O)O)c2n1Cc1ccc(-c2ccccc2-c2nn[nH]n2)cc1`, the inhibition was found to be 62% in test [11], 95% in test [5] and 79% in [4]. The same molecule registered an Inhibition in the test on Rattus norvegicus [15] of 96%.
